Measured values: publication PMC11471106 (Drug Design, Development and Therapy, 2024)

Test system: MCF-7 cells
Test: Inhibition of [125I]I-AM uptake into MCF-7 cells by blocking agents
Format: cell-based
Conditions: blocking agent at 1 mm
Procedure, shortened: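 Blocking uptake study in MCF-7 cells, cultured and given radiotracer as in the standard uptake assay (serum-free MEM + 0.2% BSA, 37 °C, gamma counting of lysate versus medium). Cells were treated separately with unlabelled parent compound, tamoxifen or 17β-estradiol, each at one stated concentration. Groups were compared by one-way ANOVA with Tukey's multiple comparison test.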

SMILES | effect on uptake of [125I]I-AM into MCF-7 cells
CC/C(=C(\c1ccccc1)c1ccc(OCCN(C)C)cc1)c1ccccc1 [tamoxifen] | significantly inhibited
C[C@]12CC[C@@H]3c4ccc(O)cc4CC[C@H]3[C@@H]1CC[C@@H]2O [estradiol, 17 β -estradiol] | not inhibited
